Hits are enriched below; roughly 5.5% of the tested compounds scored in any of these assays.
Yeast growth inh: chemicals that inhibit yeast BB579 growth in restrictive medium (lifespan-shortening candidates); hit rate 0.51% among 140,000; S. cerevisiae BB579 growth, OD615, 48 h; inhibition, % at 10 µM;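 active = inhibition above a set limit, 3 SD over the mean compound inhibition, cut at about 44% in these data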
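test system = yeast BB579 (DeaD) | buffer or medium = restrictive CSMM-D medium | doses = single compound dose of 10 µM, 0.25% DMSO final | times = 4 h preincubation and 48 h exposure at 30 °C | technique = culture absorbance at 615 nm | benchmarks = amphotericin B 10 µg/mL, positive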
RAM network inh: inhibitors of the yeast RAM network; hit rate 1.8% among 190,000; AID 868; S. cerevisiae dse1pr::URA3 reporter, 5-FOA growth OD615, 2 d; analog-sensitive cbk1-as2 kinase mutant strain; inhibition, % at 50 µM;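 active = inhibition above a set limit, 3 SD over mean compound inhibition, cut at about 8.4% in these data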;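 also: inhibition rescues growth on 5-FOA so higher OD means more RAM inhibition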
KCC2 mod: modulators of human KCC2 chloride dependent transport. KCC2 cells, thallium flux FluoZin-2 fluorescence. hit rate 2.2% among 190,000. B-score of Tl+ flux slope (higher = more flux/activation; lower = inhibition) at 10 µM. Q9H2X9;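 active = thallium flux slope and its plate-corrected score both differing from the plate sample mean at a set confidence after two filtering rounds, in either direction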;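 also: slope of fluorescence scaled to starting intensity during 10 to 20 s after thallium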
WT yeast gro inh: growth inhibition of WT yeast, mitochondrial fusion screen. inhibition, % at 10 µM. AID 1362. mitochondrial fusion phenotypic screen, WT strain. hit rate 2.1% among 190,000; in the data active = inhibition above about 58%; tested in S. cerevisiae
Yeast lifespan up: yeast lifespan extension; S. cerevisiae growth with nicotinamide, OD615; deaD strain in restrictive glucose medium; inhibition of the nicotinamide effect, % at 10 µM; hit rate 0.68% among 130,000;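 active = inhibition above a set limit, placed 3 SD over the median of all compounds, cut at about 26% in these data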
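assay system = DeaD-strain S. cerevisiae | buffer or medium = restrictive glucose medium | reagent = 1.5 mM nicotinamide | compound = 10 µM single point, 0.25% DMSO | incubation = 48 h compound exposure at 30 °C, humidified | signal = OD615 measurement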
Of the large screens only hits and unclear results are named; the others gave an inactive call.

CCN1CCN(CC(=O)Nc2ccc(Cl)c(S(=O)(=O)N(C)C)c2)CC1	none (no result: Yeast growth inh, Yeast lifespan up)
CCN(CC)c1ccc(S(=O)(=O)N(CC)CC)cc1NC(=O)c1cccnc1	none (no result: Yeast growth inh, Yeast lifespan up)
Brc1ccc(/C=N/Nc2ccc3ccccc3n2)cc1	WT yeast gro inh 60.0
CCSc1nc(C2CC2)cc(-c2ccco2)c1C#N	RAM network inh 10
CC(=O)c1cc2ccc(O)cc2oc1=O	none (no result: Yeast growth inh, RAM network inh, WT yeast gro inh, Yeast lifespan up)
COC(=O)c1c(NC(=O)c2ccccc2)sc(C(=O)c2ccccc2)c1C	KCC2 mod 8.4
COc1ccc(-c2oc3c(OC)c(OC)c(OC)c(O)c3c(=O)c2OC)cc1OC	none (no result: Yeast growth inh, Yeast lifespan up)
O=C(Nc1cccc(NC(=O)c2ccc(-c3ccc(Br)cc3)o2)c1)c1ccccc1	none
CC(C)c1nc(SCC(=O)Nc2nc3c(s2)CCCC3)c2ccccc2n1	WT yeast gro inh 62 (no result: KCC2 mod)
COc1ccc(CNC(=O)CSc2cccc3cccnc23)cc1	none (no result: Yeast growth inh, RAM network inh, WT yeast gro inh, Yeast lifespan up)
CC(C)CNC(=O)c1cccc(NC(=O)CSc2ccc(Cl)cc2)c1	RAM network inh 9.8
N#CC(c1ccc(Cl)cc1)(c1ncc(C(F)(F)F)cc1Cl)N1CCOCC1 (configuration not stated)	WT yeast gro inh 69.9 (no result: KCC2 mod)
CCCC(=O)OCC(=O)NCc1ccc(Cl)cc1	none (no result: Yeast growth inh, Yeast lifespan up)
CN1CCN(c2cc(-c3ccccc3)nc3cc(-c4ccc(F)cc4)nn23)CC1	WT yeast gro inh 84
CCOC(=O)c1cc(C#N)c(Oc2ccc(F)cc2)nc1-c1ccccc1	none (no result: KCC2 mod)
CSc1nn2c(C(F)(F)F)cc(C(F)(F)F)nc2c1C(=O)O	none (no result: Yeast growth inh, RAM network inh, WT yeast gro inh, Yeast lifespan up)
CCOc1ccc(S(=O)(=O)Nc2ccccc2C(=O)Nc2ccccc2N2CCOCC2)cc1	RAM network inh 8.8
Cc1ccc(C(=O)Nc2nc(-c3ccccc3)c(-c3ccccc3)o2)cc1	KCC2 mod 31.1, WT yeast gro inh 68.5
COc1cc2c(cc1NC(=O)C(C)NCc1ccccc1)oc1ccccc12 (configuration not stated)	WT yeast gro inh 68
Cc1ccc(OCC(=O)NC(=S)Nc2cccc(C)n2)cc1	KCC2 mod 8.4
CC(=O)N1CCN(c2ccc(NC(=O)COc3ccc(Cl)cc3Cl)cc2)CC1	RAM network inh 10
COc1ccc(C(=O)Nc2cccc([N+](=O)[O-])c2)cc1Br	none (no result: Yeast growth inh, RAM network inh, WT yeast gro inh, Yeast lifespan up)
Cc1oc2c(O)c(O)ccc2c(=O)c1-c1cnn(-c2ccccc2)c1	none
COc1cccc(/C=C/C(=O)OCC(=O)Nc2ccc(Cl)c(S(=O)(=O)N(C)C)c2)c1	RAM network inh 8.5 (no result: Yeast growth inh, Yeast lifespan up)
CCCn1c(=O)c(C(=O)NNS(=O)(=O)c2ccc(C)cc2)c(O)c2ccccc21	none
O=S(=O)(NCc1ccccc1)c1ccc(S(=O)(=O)N(Cc2cccs2)CC2CCCO2)cc1 (configuration not stated)	RAM network inh 8.9 (no result: KCC2 mod)
Clc1ccc(CSc2nnc(CNc3cccc(Cl)c3)o2)cc1	WT yeast gro inh 81
O=C(Nc1ncc(Cc2cccc(Cl)c2)s1)c1cccs1	WT yeast gro inh 80.6
CCn1c(=O)c(C(=O)Nc2ncccc2C)c(O)c2ccccc21	WT yeast gro inh 59.3 (no result: Yeast growth inh, KCC2 mod, Yeast lifespan up)
COc1cc(OC)c(C2C(C#N)=C(C)NC(C)=C2C#N)c(C(=O)O)c1	none (no result: Yeast growth inh, RAM network inh, WT yeast gro inh, Yeast lifespan up)
COC(=O)C(Cc1ccc(OC(=O)c2ccccc2C)cc1)N1Cc2ccccc2C1=O (configuration not stated)	RAM network inh 8.9 (no result: KCC2 mod)
CC1CC(C)CN(c2ccc(-n3cnnn3)cc2[N+](=O)[O-])C1 (configuration not stated)	none
COc1ccc2c(c1)[nH]c1c(Cl)ncnc12	Yeast growth inh 61.2
Cc1c(Br)c([N+](=O)[O-])nn1C(C)C(=O)Nc1ccc2c(c1)OCO2 (configuration not stated)	none (no result: KCC2 mod)
COC(=O)c1sc(NC(=O)c2ccco2)nc1C	none
Cc1cccc(C(=O)NNC(=O)C(=O)NC(C)(C)C)c1	none (no result: KCC2 mod)
O=C(/C=C/c1ccc(Cl)cc1Cl)N(Cc1ccc(Cl)cc1)C1CCS(=O)(=O)C1 (configuration not stated)	WT yeast gro inh 59
CSc1ccc(CN(C)C(C)C(=O)NCc2ccccc2)cc1 (configuration not stated)	none (no result: Yeast growth inh, Yeast lifespan up)
COCCN(C(=S)Nc1ccc(C)c(C)c1)C(C)c1ccco1 (configuration not stated)	WT yeast gro inh 60 (no result: Yeast growth inh, Yeast lifespan up)
Cc1nn(Cc2ccccc2)c(C)c1NC(=O)Cn1nc([N+](=O)[O-])c(Cl)c1C	none
O=C(NC1CCS(=O)(=O)C1)c1ccc(-c2ccc(Br)cc2)o1 (configuration not stated)	WT yeast gro inh 82
